Screens deposited in PubChem BioAssay by Johns Hopkins Ion Channel Center.
The list is not random: actives were taken first. Their share in the collection is about 3.1%.
hERG rescue – shields human hERG channel from block by proarrhythmic agents | 310,000 tested, 0.51% active | CHO-hERG, FluxOR thallium flux, dofetilide IC70 present | Q12809 | activation (rescue from dofetilide block), less the hit threshold, % at 10 µM | AID 1511;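 active means activation above the mean of controls blocked by dofetilide plus 5 SD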;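 further: thallium influx through hERG after potassium depolarization seen as dye fluorescence rise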
KCNQ1 act – potentiates or activates the human KCNQ1 potassium channel. P51787. CHO-K1 KCNQ1, thallium flux FluxOR fluorescence; hits give high values. B-score at 10 µM. 310,000 tested, 0.35% active;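 active means fluorescence ratio B-score, a plate-corrected score, at least three library SD, with initial intensity B-score within 5 SD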
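System: CHO-K1 cells stably expressing KCNQ1 / Medium: assay buffer for compound exposure, DMSO matched across wells / Reagent: thallium- and potassium-containing depolarizing buffer / Compound: one concentration, matched DMSO / Incubation: 20 min compound pretreatment at room temperature / Measured by: kinetic FluxOR fluorescence, 10 s baseline plus 110 s post-stimulus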
KCNK9 block – blocks the human KCNK9 two-pore domain potassium channel. Q9NPC2. HEK293 KCNK9, FluxOR thallium flux fluorescence; hits give low values. B-score at 10 µM. 310,000 tested, 1.2% active. AID 488922;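 active means ratio B-score over 3 SD below the library mean, with starting fluorescence within 5 SD of its mean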;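 further: negative B-score means less thallium flux so channel inhibition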
KCNK3 inh – human KCNK3 channel inhibition, primary screen. 340,000 tested, 0.84% active. O14649. AID 602410. CHO-KCNK3 thallium flux, FluxOR fluorescence; hits give low values. B-score at 10 µM;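 active means B-score under library mean minus 4 SD, starting fluorescence ratio at most library mean plus 5 SD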;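 further: more negative B-score means stronger inhibition of thallium flux through KCNK3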
Target sequence (O14649 whole entry, looked up): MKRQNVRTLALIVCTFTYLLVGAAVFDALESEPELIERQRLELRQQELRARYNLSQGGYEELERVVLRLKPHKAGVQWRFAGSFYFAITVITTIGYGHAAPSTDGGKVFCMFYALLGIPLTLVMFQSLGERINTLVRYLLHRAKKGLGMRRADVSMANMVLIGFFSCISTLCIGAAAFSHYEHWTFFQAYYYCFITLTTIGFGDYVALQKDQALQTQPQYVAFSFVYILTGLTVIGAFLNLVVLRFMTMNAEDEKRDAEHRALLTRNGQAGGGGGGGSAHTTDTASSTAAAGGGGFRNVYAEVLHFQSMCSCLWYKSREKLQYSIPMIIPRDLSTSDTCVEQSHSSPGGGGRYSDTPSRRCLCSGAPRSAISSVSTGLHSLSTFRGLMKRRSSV
KCNQ1 block – blocks the human KCNQ1 potassium channel; P51787; CHO-K1 KCNQ1, FluxOR thallium flux fluorescence; hits give high values; B-score at 10 µM; 310,000 tested, 1.3% active; AID 2642;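 active means compounds whose thallium flux B-score, printed positive for inhibition, exceeds three library SD while starting fluorescence stays within three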;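 further: channel opened by potassium depolarization with thallium stimulus after 20 min compound exposure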
Active calls of the source: *; i = inactive; / = no result shown; ! = not confirmed by another sample.

SMILES	hERG rescue	KCNQ1 act	KCNK9 block	KCNK3 inh	KCNQ1 block
CC(C)c1nc(SCC(=O)NCC2CCCO2)c2c(=O)n(C)c(=O)n(C)c2n1 (stereo unspecified)	-7	i	i	i	i
Cc1ccc(/C=N\NC(=O)c2ccc(Cn3cc(Br)c([N+](=O)[O-])n3)o2)o1	-9	i	i	i	i
COc1ccc(/C=C\C(=O)O[C@@H]2C(O)C(O[C@@H]3OC(C)[C@H](O[C@@H]4OCC(O[C@H]5O[C@H](CO)[C@@H](O)C(O)C5O)C(O)C4O)C(O)C3O)[C@H](OC(=O)[C@]34CCC(C)(C)C[C@@H]3C3=CCC5[C@@]6(C)CC(O)C(O[C@@H]7OC(CO)C(O)[C@H](O)[C@H]7O)[C@@](C)(C(=O)O)C6CC[C@@]5(C)[C@]3(CO)CC4)O[C@H]2C)cc1 (stereo partly specified)	/	/	/	i	/
COc1ccccc1NC(=O)c1ccccc1NS(=O)(=O)c1cccs1	-12	i	i	i	6*
CCCn1c(SCC(=O)N2CCN(C(C)=O)CC2)nc2sc3c(c2c1=O)CCC3	25*	16*	i	i	i
COc1ccccc1-n1c(-c2ccccc2)c[n+]2c1CCc1ccccc1-2	-20	i	-7.8*	-9.5*!	9*!
CNc1nc(NCc2ccccc2)c2ccccc2n1	-8	i	i	i	i
CC(C)Oc1cccc(C(=O)C2CCCN(C(=O)c3ccccn3)C2)c1 (stereo unspecified)	-7	i	i	i	i
COC(=O)c1ccnc(/C=N/O)c1	6.2*	i	i	i	i
O=C(NC(=S)Nc1cccc(C(F)(F)F)c1)c1csnn1	54*	63*	i	i	i
COc1ccc(/C=N/Nc2cc(C)nc(-n3nc(C)cc3C)n2)cc1	-17	i	-6.7*	i	i
C/C(=N\OCc1nc2ccccc2c(=O)n1/N=C/c1cc(C)cc([N+](=O)[O-])c1O)c1ccccc1	-16	i	i	i	9*
Cc1ccc(S(=O)(=O)NCCC2=CCCCC2)cc1	/	/	/	i	/
C=CCN1C(=O)CSc2ccc(C(=O)NCc3cccs3)cc21	47*	i	i	i	i
OC[C@@H](O)C1OC2NC(=S)OC2C1O (stereo partly specified)	7.7*	i	i	i	i
O=C(OCC(=O)N(CCc1ccccc1)Cc1ccccc1)c1cccc(O)c1	-4	i	i	i	i
CN(CC(=O)Nc1ccc(F)c(F)c1F)C(=O)/C=C/c1ccco1	/	/	/	i	/
O=C(N/N=C/c1ccccn1)c1[nH]c2ccc([N+](=O)[O-])cc2c1-c1ccccc1	-19	i	i	i	10*
Fc1cccc2sc(Nc3nc4ccccc4s3)nc12	13*	i	i	i	i
c1ccc(N2N=C(c3cccs3)CC2c2ccco2)cc1 (stereo unspecified)	/	/	/	i	/
CCOC(=O)c1sc(NC(=O)c2cc(-c3ccccc3C)nc3ccccc23)c(C#N)c1C	-28	i	i	i	10*
CC(=O)OCCn1c2nc(=O)[nH]c(=O)c-2nc2cc(C)c(C)cc21	-46	i	i	i	37*
Cc1[nH]c2ccc(F)cc2c1CCN(Cc1ccncc1)C(=S)Nc1ccc(F)cc1	-15	i	-7.1*	i	i
COc1ccc(C2=NS(=O)(=O)N(C)C(C(=O)Nc3ccc4c(c3)OCO4)=C2)cc1	/	/	/	i	/
CC1=NN(c2ccccc2)C(=O)/C1=C/c1c(O)n(-c2ccc(F)c(Cl)c2)[nH]c1=O	-27	12*	i	/	i
SMILES	hERG rescue	KCNQ1 act	KCNK9 block	KCNK3 inh	KCNQ1 block
CCCCN(C(=O)c1ccncc1)c1c(N)n(CCC)c(=O)[nH]c1=O	/	/	/	i	/
CCN(Cc1ccccc1)S(=O)(=O)c1ccc(C(=O)N(CCCN(C)C)c2nc3c(C)c(C)ccc3s2)cc1	-19	i	i	i	8*
COc1ccc(S(=O)(=O)N(C)CC(=O)NCc2ccccn2)cc1	-4	i	i	i	i
Cn1nccc1C(=O)NC1CCN(Cc2ccccc2)CC1	-8	i	i	i	i
COc1cccc(C(=O)NNC(=O)c2ccc3ccccc3c2)c1	/	/	/	i	/
O=C(NCc1cccc(Cl)c1)c1ccc(N2CC3CC(C2)c2cccc(=O)n2C3)c(NC(=O)c2cccnc2)c1 (stereo unspecified)	-5	i	i	i	i
CCOC(=O)c1c(-c2cccc([N+](=O)[O-])c2)csc1NC(=O)C1CCCCC1	-3	i	i	i	i
COc1ccc(S(=O)(=O)N2CCOc3ccccc32)cc1	-3	i	i	i	i
CCN(CC)c1nc(C(F)(F)F)nc2c1nnn2Cc1ccccc1	-6	i	i	i	6*
CC(C)C[C@@H](C(=O)O)N(Cc1cccc(CN([C@@H](CC(C)C)C(=O)O)S(C)(=O)=O)c1)S(C)(=O)=O	4.7*	i	i	i	i
CCC/C=C(\CCC)C(NC(=O)CCc1ccccc1)c1ccc(C(F)(F)F)cc1 (stereo unspecified)	-9	i	i	/	i
O=C1c2ccccc2NC(c2ccccc2O)N1O (stereo unspecified)	-5	8*	i	i	i
CN(Cc1ccc(OC(F)F)cc1)C(=O)c1cccc(S(=O)(=O)N2CCN(c3ccccc3)CC2)c1	/	/	/	i	/
Cc1cc(/C=N/n2cnnc2)c(C)n1-c1cc(Cl)ccc1Cl	-7	12*	i	i	i
CCOC(=O)CNC(=O)C1(/C=C/c2ccccc2)CC(=O)N1c1ccc(C)cc1 (stereo unspecified)	-6	i	i	i	i
COc1ccccc1-n1nnnc1SCC(=O)N(C)C1CCS(=O)(=O)C1 (stereo unspecified)	/	/	/	i	/
COC(=O)C1=C(C)N=C2SC(C#N)=C(N)N2C1c1cccc(OC)c1 (stereo unspecified)	-11	i	i	i	i
CC(C)NC(=O)N(C)C[C@@H]1Oc2ccc(NC(=O)CCN3CCOCC3)cc2CC(=O)N([C@@H](C)CO)C[C@@H]1C	/	/	/	i	/
CC(C)[C@H](N)C(=O)N1CCC(C(=O)N[C@@H](Cc2ccccc2)C(=O)NCc2ccc(F)cc2)CC1	-7	i	i	i	i
O=c1c(Cl)c(Cl)cnn1Cc1nnc(-c2ccccc2Br)o1	-14	27*	i	i	i
CN(/N=C/c1ccc(-c2ccc([N+](=O)[O-])cc2)o1)c1ccccc1	-6	i	i	i	8*
ClC(Cl)(c1nnnn1-c1ccccc1)c1nnnn1-c1ccccc1	/	/	/	i	/
COc1ccc2[nH]c(C(=O)N/N=C/c3ccccc3OC)cc2c1	-10	i	i	i	i
CCN(CC)S(=O)(=O)c1ccc(OC)c(NC(=O)c2ccc(-n3cncn3)c([N+](=O)[O-])c2)c1	-14	i	i	i	i
Cc1ccc(NC(=O)Cc2ccc(Cl)cc2)cc1S(=O)(=O)N1CCCCCC1	/	/	/	-9*	/
O=[N+]([O-])c1cc(C(F)(F)F)ccc1N1CCN(S(=O)(=O)c2ccc3c(c2)CCCC3)CC1	-6	i	i	i	i
O=C(CNC(=O)c1cccc(Cl)c1)NCCCSc1ccccc1	-12	i	i	i	i
CNC(=O)c1nnsc1S(=O)c1ccc(Cl)cc1 (stereo unspecified)	-21	13*	i	i	i
Clc1ccc(-c2c[n+](Cc3ccc(Cl)cc3Cl)c3n2CCCCC3)cc1	-20	i	i	i	7*
